ChEMBL document CHEMBL1135783, “Selective agonists at group II metabotropic glutamate receptors: synthesis, stereochemistry, and molecular pharmacology of (S)- and (R)-2-amino-4-(4-hydroxy[1,2,5]thiadiazol-3-yl)butyric acid” (J Med Chem, 2002)

Each compound was assayed against Metabotropic glutamate receptor 2 (Rattus norvegicus, UniProt P31421) (assay: Compound was evaluated for the inhibitory activity against cloned Metabotropic glutamate receptor 2).
Sequence of Metabotropic glutamate receptor 2 (P31421 whole entry): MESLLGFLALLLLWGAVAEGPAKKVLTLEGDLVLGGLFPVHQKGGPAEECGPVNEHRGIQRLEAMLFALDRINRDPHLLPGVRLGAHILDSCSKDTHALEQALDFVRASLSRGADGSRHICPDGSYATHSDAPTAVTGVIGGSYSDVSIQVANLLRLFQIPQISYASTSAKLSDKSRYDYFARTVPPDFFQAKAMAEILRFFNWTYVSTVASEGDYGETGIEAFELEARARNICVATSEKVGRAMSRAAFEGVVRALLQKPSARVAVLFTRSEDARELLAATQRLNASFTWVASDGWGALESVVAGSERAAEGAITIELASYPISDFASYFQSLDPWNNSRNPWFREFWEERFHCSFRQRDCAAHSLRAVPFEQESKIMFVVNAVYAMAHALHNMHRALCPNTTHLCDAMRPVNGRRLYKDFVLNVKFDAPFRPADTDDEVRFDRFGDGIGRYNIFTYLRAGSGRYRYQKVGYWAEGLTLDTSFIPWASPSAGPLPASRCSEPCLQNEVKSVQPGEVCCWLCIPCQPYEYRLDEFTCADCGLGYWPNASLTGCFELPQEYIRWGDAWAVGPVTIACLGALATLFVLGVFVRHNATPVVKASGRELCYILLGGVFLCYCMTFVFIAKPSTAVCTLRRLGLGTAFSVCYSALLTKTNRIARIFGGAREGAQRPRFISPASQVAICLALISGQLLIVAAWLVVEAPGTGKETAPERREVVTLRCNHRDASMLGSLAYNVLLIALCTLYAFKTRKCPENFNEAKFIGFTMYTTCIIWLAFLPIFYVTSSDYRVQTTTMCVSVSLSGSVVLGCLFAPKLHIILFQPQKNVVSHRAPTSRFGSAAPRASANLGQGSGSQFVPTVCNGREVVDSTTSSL
How it was run: (§1)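 CHO cell lines stably expressing mGluR1α, mGluR2, mGluR4a or mGluR5a, grown at 37 °C in 5% CO2 in DMEM with reduced (S)-glutamine ([…]) and 10% dialyzed fetal calf serum. Cells were seeded 2 days before assay: 1.8 × 10^6 cells/well for inositol phosphate (PI hydrolysis) or 1.0 × 10^6 for cAMP formation. Antagonist activity was tested at 1 mM unless stated otherwise.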
For `N[C@H](Cc1cc(=O)[nH]o1)C(=O)O`, the EC50 was over 1000 µM. `N[C@@H](Cc1cc(=O)[nH]o1)C(=O)O` gave an EC50 of over 1000 µM.

What follows are compounds tested against Metabotropic glutamate receptor 4 (Rattus norvegicus, UniProt P31423) (assay: Compound was evaluated for the inhibitory activity against cloned Metabotropic glutamate receptor 4).
Sequence of Metabotropic glutamate receptor 4 (P31423 whole entry): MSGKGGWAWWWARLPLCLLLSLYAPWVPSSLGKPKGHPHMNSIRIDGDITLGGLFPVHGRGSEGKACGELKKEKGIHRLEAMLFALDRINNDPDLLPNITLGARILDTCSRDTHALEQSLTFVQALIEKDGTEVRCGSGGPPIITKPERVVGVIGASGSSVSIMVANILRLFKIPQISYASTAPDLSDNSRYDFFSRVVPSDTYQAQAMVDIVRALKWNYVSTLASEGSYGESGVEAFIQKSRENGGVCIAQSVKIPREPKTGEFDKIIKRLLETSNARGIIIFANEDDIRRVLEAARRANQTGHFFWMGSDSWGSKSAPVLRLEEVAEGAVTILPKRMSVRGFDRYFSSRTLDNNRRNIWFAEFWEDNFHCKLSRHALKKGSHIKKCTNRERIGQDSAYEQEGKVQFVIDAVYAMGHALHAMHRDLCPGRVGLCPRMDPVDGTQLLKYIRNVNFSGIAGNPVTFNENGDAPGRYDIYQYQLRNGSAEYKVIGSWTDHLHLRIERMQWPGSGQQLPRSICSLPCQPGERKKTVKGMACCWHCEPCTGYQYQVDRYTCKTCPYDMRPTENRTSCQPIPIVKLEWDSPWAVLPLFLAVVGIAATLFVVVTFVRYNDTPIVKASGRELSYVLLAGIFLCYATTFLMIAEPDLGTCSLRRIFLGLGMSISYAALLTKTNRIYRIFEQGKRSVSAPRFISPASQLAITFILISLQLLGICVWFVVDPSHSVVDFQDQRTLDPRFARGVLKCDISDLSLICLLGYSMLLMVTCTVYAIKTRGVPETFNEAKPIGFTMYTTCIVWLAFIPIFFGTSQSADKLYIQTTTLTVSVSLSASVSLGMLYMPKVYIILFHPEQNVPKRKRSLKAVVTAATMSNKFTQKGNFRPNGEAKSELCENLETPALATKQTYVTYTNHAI
How it was run: as §1
With `N[C@@H](CCc1nsnc1O)C(=O)O` the EC50 was over 1000 µM. With `N[C@H](CCc1nsnc1O)C(=O)O` the EC50 was over 1000 µM. In the case of `N[C@H](Cc1cc(=O)[nH]o1)C(=O)O`, the EC50 is reported as over 1000 µM. Compound `N[C@@H](Cc1cc(=O)[nH]o1)C(=O)O` has an EC50 of over 1000 µM. For `N[C@@H](CCC(=O)O)C(=O)O` [GLUTAMIC ACID], the EC50 was 12 µM.

The compounds below were run against Metabotropic glutamate receptor 5 (Rattus norvegicus, UniProt P31424) (assay: Compound was evaluated for the inhibitory activity against cloned Metabotropic glutamate receptor 5).
Sequence of Metabotropic glutamate receptor 5 (P31424 whole entry): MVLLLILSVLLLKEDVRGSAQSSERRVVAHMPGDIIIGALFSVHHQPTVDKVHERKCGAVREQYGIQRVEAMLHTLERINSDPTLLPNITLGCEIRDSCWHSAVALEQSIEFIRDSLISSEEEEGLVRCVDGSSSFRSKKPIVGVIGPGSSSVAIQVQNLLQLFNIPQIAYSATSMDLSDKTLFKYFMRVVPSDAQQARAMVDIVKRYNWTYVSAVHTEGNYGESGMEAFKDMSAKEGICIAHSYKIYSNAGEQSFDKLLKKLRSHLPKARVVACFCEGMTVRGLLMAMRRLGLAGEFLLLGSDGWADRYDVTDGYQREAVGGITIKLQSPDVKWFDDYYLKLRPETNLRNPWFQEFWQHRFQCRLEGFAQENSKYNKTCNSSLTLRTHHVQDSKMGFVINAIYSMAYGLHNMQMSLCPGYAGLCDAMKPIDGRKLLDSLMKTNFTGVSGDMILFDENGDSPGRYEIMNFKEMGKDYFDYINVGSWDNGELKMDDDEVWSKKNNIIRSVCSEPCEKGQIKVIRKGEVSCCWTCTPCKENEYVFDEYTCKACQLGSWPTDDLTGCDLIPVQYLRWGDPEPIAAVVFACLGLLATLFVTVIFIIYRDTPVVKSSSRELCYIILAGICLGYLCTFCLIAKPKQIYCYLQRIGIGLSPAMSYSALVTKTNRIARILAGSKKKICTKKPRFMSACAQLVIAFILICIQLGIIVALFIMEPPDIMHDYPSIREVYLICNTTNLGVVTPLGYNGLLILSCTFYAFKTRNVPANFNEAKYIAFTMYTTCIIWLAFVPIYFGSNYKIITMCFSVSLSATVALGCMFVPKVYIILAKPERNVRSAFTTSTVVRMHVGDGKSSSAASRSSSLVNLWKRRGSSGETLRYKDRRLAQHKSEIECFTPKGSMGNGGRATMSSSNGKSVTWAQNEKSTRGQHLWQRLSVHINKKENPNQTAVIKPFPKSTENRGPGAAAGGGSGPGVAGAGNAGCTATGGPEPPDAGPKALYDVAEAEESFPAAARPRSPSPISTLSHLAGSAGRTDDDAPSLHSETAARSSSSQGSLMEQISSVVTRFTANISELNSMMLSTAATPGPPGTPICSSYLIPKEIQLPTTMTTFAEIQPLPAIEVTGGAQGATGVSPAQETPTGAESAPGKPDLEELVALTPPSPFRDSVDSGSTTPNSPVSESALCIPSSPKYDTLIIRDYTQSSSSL
How it was run: as §1
Work on `N[C@@H](CCc1nsnc1O)C(=O)O` yielded an EC50 of 190 µM. `N[C@H](CCc1nsnc1O)C(=O)O` showed an EC50 of over 1000 µM. `N[C@H](Cc1cc(=O)[nH]o1)C(=O)O` gave an EC50 of over 1000 µM. Work on `N[C@@H](Cc1cc(=O)[nH]o1)C(=O)O` yielded an EC50 of 490 µM. For `N[C@@H](CCCC(=O)O)C(=O)O` [(S)-2-AMINOADIPIC ACID], the EC50 was over 1000 µM.

These compounds were tested against Metabotropic glutamate receptor 1 (Rattus norvegicus, UniProt P23385) (assay: Compound was evaluated for the inhibitory activity against cloned Metabotropic glutamate receptor 1).
Sequence of Metabotropic glutamate receptor 1 (P23385 whole entry): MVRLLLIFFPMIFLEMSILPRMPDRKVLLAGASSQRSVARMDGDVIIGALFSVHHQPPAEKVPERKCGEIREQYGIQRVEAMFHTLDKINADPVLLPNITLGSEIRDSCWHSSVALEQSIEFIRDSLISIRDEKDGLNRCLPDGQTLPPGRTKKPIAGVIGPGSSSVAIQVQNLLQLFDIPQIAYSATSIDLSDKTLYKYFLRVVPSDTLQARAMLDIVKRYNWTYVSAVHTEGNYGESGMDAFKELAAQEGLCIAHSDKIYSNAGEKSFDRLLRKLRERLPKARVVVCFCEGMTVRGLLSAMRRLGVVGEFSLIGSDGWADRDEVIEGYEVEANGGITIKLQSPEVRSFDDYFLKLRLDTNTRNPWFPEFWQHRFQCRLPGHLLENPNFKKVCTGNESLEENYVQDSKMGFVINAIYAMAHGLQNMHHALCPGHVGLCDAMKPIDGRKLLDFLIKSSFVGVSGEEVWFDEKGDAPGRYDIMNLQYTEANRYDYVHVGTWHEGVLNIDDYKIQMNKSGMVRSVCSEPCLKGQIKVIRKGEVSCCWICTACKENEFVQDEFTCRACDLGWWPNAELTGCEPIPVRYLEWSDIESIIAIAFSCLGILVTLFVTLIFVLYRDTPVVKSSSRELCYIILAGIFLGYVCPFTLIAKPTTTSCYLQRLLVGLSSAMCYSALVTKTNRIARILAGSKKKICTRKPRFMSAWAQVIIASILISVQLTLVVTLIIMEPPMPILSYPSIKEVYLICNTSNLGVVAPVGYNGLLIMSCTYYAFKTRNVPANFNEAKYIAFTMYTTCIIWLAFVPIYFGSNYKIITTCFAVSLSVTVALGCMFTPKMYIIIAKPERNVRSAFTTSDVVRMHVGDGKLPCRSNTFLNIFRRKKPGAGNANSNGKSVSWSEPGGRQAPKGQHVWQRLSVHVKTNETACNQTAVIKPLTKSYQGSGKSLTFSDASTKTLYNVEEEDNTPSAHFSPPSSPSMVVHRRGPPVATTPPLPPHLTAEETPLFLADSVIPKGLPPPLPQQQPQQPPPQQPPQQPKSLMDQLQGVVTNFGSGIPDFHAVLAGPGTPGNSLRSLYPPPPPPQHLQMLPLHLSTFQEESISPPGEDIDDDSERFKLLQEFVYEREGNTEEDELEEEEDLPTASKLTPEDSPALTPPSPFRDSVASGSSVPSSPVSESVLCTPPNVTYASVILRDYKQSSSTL
How it was run: as §1
`N[C@@H](CCc1nsnc1O)C(=O)O` showed an EC50 of over 1000 µM. In the case of `N[C@H](CCc1nsnc1O)C(=O)O`, the EC50 is reported as over 1000 µM. Work on `N[C@H](Cc1cc(=O)[nH]o1)C(=O)O` yielded an EC50 of over 1000 µM. `N[C@@H](Cc1cc(=O)[nH]o1)C(=O)O` showed an EC50 of 250 µM.
